Assay outcomes (PubChem)
V-ATPase pH: regulators of yeast V-ATPase proton pumping, primary screen, pHLuorin cytosolic pH fluorescence. S. cerevisiae. AID 504577, 2011. response, % at 10 µM. actives 0.37% (n = 350,000); in the data active = response mostly above about 7.3%, no sharp cut-off; inactive = mostly below about 5.4%; also: actives read high
CHOP inh: inhibitors of CHOP promoter induction, primary screen, cell-based, unfolded protein response, luciferase reporter. CHO-K1 CHOP-promoter luciferase, tunicamycin-induced, 15-18 h. inhibition, % at 10 µM. actives 3.8% (n = 220,000). AID 2732, 2010;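 active = compounds that reduced the stress-induced luciferase reporter signal by more than about 70% of percent inhibition, limit read from the data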;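 also: 0% = tunicamycin plus vehicle and 100% = wells without tunicamycin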
XBP1 UPR activ: activators of adaptive XBP1 UPR arm, primary screen, cell-based, CHO-XBP1 luciferase reporter, luminescence, uHTS. IRE1-XBP1 UPR activation; percent of tunicamycin response, DMSO as zero. AID 463104, 2010. actives 0.33% (n = 330,000). activation, % at 20 µM;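 active = versus positive control, 20 µM dose yields 30% or more activation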;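 also: 100% = tunicamycin at 10 µg/mL and 0% = DMSO only wells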
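Material – CHO cell line with stable XBP1 luciferase reporter · Buffer or medium – F12 plus 10% FBS · Compound – single point, 20 µM final compound, 1% DMSO · Schedule – 16-18 h cell attachment at 37 °C, then 6 h compound exposure · Signal – Steady-Glo luminescence read · Benchmarks – high control tunicamycin 10 µg/mL final, low control DMSO vehicle only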
TbMetRS inhib: T. brucei MetRS inhibitors, primary screen, biochemical, luminescence | inhibition, % at 11.9 µM | AID 624268, 2012 | actives 0.4% (n = 360,000) | methionyl-tRNA synthetase (Trypanosoma brucei brucei) | purified T. brucei MetRS, ATP depletion, Kinase-Glo luminescence;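 active = inhibition above a per-plate cutoff of the control wells' mean inhibition plus 3 SD, cut at about 5.5% in these data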;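 also: 0% = DMSO wells median and 100% = median of wells with control inhibitor compound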
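Dosing: 11.9 µM single point; system: parasite MetRS enzyme; technique: luminescence of leftover ATP; times: 15 min enzyme-compound preincubation, 2 h reaction, 10 min detection, 25 °C; replicates: each compound tested once; read-out basis: percent inhibition relative to median high and low control wells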
UPR CHOP act: activators of apoptotic CHOP UPR arm, primary screen, cell-based, CHO-CHOP luciferase reporter, luminescence, uHTS; UPR activation; percent of tunicamycin response over DMSO baseline; AID 449763, 2010; actives 0.34% (n = 330,000); activation, % at 10 µM;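 active = at 10 µM dose, activation of 40% or more, normalized to positive control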;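 also: 100% = tunicamycin at 10 µg/mL and 0% = DMSO alone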
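measured by = luciferase luminescence | assay system = CHO-CHOP cells, stable luciferase reporter of PERK-eIF2a-CHOP signalling | amount = 500 reporter cells seeded per well | timing = 6 h compound exposure at 37 °C after overnight seeding | controls = positive tunicamycin 10 µg/mL, negative DMSO alone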
CHOP confirm: retest of CHOP induction inhibitors, confirmation, cell-based | shares compounds with CHOP inh | CHO-CHOP promoter luciferase reporter, tunicamycin-induced, luminescence | inhibition, % at 10 µM | actives 45% (n = 2,100);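 active = mean of three repeat readings of reporter signal inhibition above a set limit, cut at about 70% in these data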;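 also: 0% = tunicamycin plus vehicle and 100% = wells lacking tunicamycin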
Numbers without * were called inactive; · = no result shown. Shown is part of a subset that was picked to be rich in hits.

SMILES	V-ATPase pH	CHOP inh	XBP1 UPR activ	TbMetRS inhib	UPR CHOP act	CHOP confirm
CC(=O)Nc1ccc(S(=O)(=O)NCC(=O)OCC(=O)N2CCN(c3ccccc3)CC2)cc1	3	-30	1	-1	5	·
Cc1cc(Nc2ccccc2Cl)nc(-c2ccccc2O)n1	0	·	-6	0	-1	·
O=C(Nc1ccccc1C(F)(F)F)c1cc2ncc(CCCl)cn2n1	1	-2	4	0	4	·
Cc1ncc(CO)n1Cc1ccc(Cl)cc1	-3	·	·	0	·	·
c1ccc2c(c1)ncn2-c1ncnc2sc3c(c12)CCCC3	1	21	-2	0	0	·
CCC1CCc2c(sc(NC(=O)c3cccnc3)c2C(N)=O)C1 (stereo not drawn)	0	20	15	2	4	·
Cc1cc(C)c(NC(=O)CCN2C(=O)c3ccccc3S2(=O)=O)c(C)c1	2	·	-3	0	1	·
Cc1cc2nc(-c3ccc(SCC(=O)NC(C)C)nc3)[nH]c2cc1C	·	0	1	·	5	·
OC[C@@H]1CN(Cc2ccc3c(c2)OCO3)C[C@H](n2cnc3c(NCc4ccncc4)ncnc32)O1	·	·	·	0	·	·
O=C(Nc1csc(Cc2c(Cl)cccc2Cl)n1)NN1CCOCC1	-2	·	-1	-1	1	·
Cc1ccc(NC(=O)CCl)cc1S(=O)(=O)N1CCCCCC1	1	108*	-4	-1	34	134*
Cc1ccccc1NC(=O)/C=C/c1ccc([N+](=O)[O-])s1	-4	102*	·	0	·	79*
CCOC(=O)c1c(NC(=O)C2=C(C)NC(=S)NC2c2ccc(F)cc2)sc(C)c1C (stereo not drawn)	-5	59	1	-1	0	·
CC1=Nc2nc(N3CCCCC3)c(C#N)c3c4c(nc(c23)N1)N(c1ccc(C(C)C)cc1)C(=O)C4	0	108*	-3	0	3	83*
CC(C)(C)c1cc(NC(=O)Nc2ccc(Cl)cc2Cl)no1	-2	96*	1	-1	3	13
O=c1ccc(-c2ccc(S(=O)(=O)N3CCN(c4cccc(Cl)c4)CC3)o2)n[nH]1	2	·	-3	0	0	·
CC(C)c1cccc(OCCN2CCCC2)c1	-1	·	-1	0	1	·
CCc1nnc(NS(=O)(=O)c2ccc(NC(=S)NC(=O)/C=C/c3ccc(C(C)C)cc3)cc2)s1	2	105*	-1	0	7	118*
CC(C)NS(=O)(=O)c1ccc(OCC(=O)N2CCN(c3ccccc3)CC2)cc1	-2	-8	0	0	-1	·
O=C(CC[C@H]1O[C@@H](n2cnc3c(NC(=O)c4ccccc4)ncnc32)[C@H](O)[C@@H]1O)NCc1ccc2c(c1)OCO2	·	·	·	-1	·	·
CCOC(=O)c1ccc(N=c2ssnc2Cl)cc1	-6	98*	0	0	1	56
Cc1cc(C)c2c(CC(=O)Nc3ccc(Cl)cn3)coc2c1	4	97*	2	-1	-2	12
COc1cc(OC)cc(C(=O)N[C@H](C(=O)Nc2nc(-c3ccc(OC)c(OC)c3)cs2)C(C)C)c1	-3	101*	8	0	0	56
CCOC(=O)c1cnc2c(-c3ccccc3)c(-c3ccccc3)nn2c1C	3	·	-4	0	0	·
NC(=O)c1ncn([C@@H]2O[C@H](CNCc3ccc(-c4cc(C(F)(F)F)ccc4Cl)o3)[C@@H](O)[C@H]2O)n1	2	·	·	0	·	·
SMILES	V-ATPase pH	CHOP inh	XBP1 UPR activ	TbMetRS inhib	UPR CHOP act	CHOP confirm
Cn1c(SCC(=O)N/N=C/c2cc([N+](=O)[O-])ccc2O)nnc1-c1ccccc1	0	60	-4	0	-3	·
CC(C)COC(=O)c1cccc2c1-c1ccccc1/C2=N\O	-2	101*	0	0	-1	64
CCOc1ccc(NC2=CC(=O)C(=O)c3ccccc32)cc1	8	·	·	0	·	·
CCOC(=O)C1=C(Cc2ccc(F)cc2)C(=O)c2ccccc2C1=O	-1	108*	-2	0	125*	37
O=C(O)CCn1c(SCCOc2ccccc2)nc2ccccc21	-2	·	-4	0	2	·
COc1ccc(-n2cccc2/C=C2\C(=N)N3N=C(c4ccco4)SC3=NC2=O)cc1	-1	102*	-1	0	-1	2
CCN(C[C@H]1N[C@@](CC)(C(=O)OC)[C@H]2C(=O)N(C)C(=O)[C@@H]12)C(=O)Nc1ccc(C)cc1	5	·	3	-2	3	·
CCN=C1NN=C(c2cc(C)n(Cc3ccco3)c2C)CS1	0	97*	-5	1	-8	98*
C=CCc1cccc(/C=N/NC(=O)CCCNc2ccc(C)cc2)c1O	0	97*	·	0	·	75*
O=[N+]([O-])c1cccc(-c2csc(N/N=C/c3cccc(O)c3)n2)c1	-1	106*	0	-1	4	6
CCC(C)NS(=O)(=O)c1ccc(NC(=O)c2cccs2)cc1 (stereo not drawn)	-2	12	1	1	0	·
CCCCCc1cc(=O)oc2c(C(CCN3CCCCC3)c3cc(OC)c(OC)c(OC)c3)c(OC)cc(OC)c12 (stereo not drawn)	-2	105*	1	0	7	53
c1ccc(N2CC3COc4ccccc4C3=N2)cc1 (stereo not drawn)	-1	·	·	0	·	·
CC1=NN(c2ccccc2)C(=O)C1CCC#N (stereo not drawn)	·	·	·	0	·	·
COc1ccc(CCNC(=O)c2nnn(-c3ccc4c(c3)OCCO4)c2N)cc1OC	0	97*	-3	-1	-4	84*
CC(C)Oc1cc(NC(=O)CS(=O)CC(=O)Nc2cccc(C(F)(F)F)c2)c(Cl)cc1Cl (stereo not drawn)	4	107*	-1	-1	2	120*
CC1CCN(S(=O)(=O)c2ccc3c(c2)C(=NO)c2cc(S(=O)(=O)N4CCC(C)CC4)ccc2-3)CC1	·	108*	-12	0	-10	138*
COc1ccc(C(C)(O)c2nc(-c3cccc(C(C)C)c3)cs2)cc1 (stereo not drawn)	·	·	·	0	·	·
CC(C)[C@H](NC(=O)c1ccccc1F)C(=O)OCCN1C(=O)c2ccccc2C1=O	-5	·	-3	-1	3	·
Brc1ccc(C2Nc3cccc4cccc(c34)N2)s1	1	104*	·	0	·	3
CC(=O)C1=CCC(c2ccccc2)N(Cc2ccccc2)C1 (stereo not drawn)	·	·	·	0	·	·
O=C(Nc1ccc(F)cc1)Nc1nnc(-c2ccco2)s1	3	96*	1	2	5	12
